Published values from different studies.
JAK2 JH1: Tyrosine-protein kinase JAK2, JH1 (JAK2, Homo sapiens, UniProt O60674)
JAK2: Tyrosine-protein kinase JAK2 (JAK2, Homo sapiens, UniProt O60674)

| Structure (SMILES) | target | effect on | mode | method | tested at | measurement | value |
| --- | --- | --- | --- | --- | --- | --- | --- |
| CN(C(=O)c1ccccc1)c1cc(N(C)c2ccc3c(c2)CCc2ccc(C(=O)NCCN4CCOCC4)cc2C3=O)ccc1F | JAK2 JH1 | cell-free assay |  | competition with immobilised ligand | 1 µM | remaining binding | 100% |
| Nc1ncnc2occ(-c3ccc(NC(=O)Nc4cc(C(F)(F)F)ccc4F)cc3)c12 | JAK2 JH1 | cell-free assay | inhibitor |  | 20 µM | remaining signal | 2% |
| CCCS(=O)(=O)Nc1ccc(F)c(C(=O)c2c[nH]c3ncc(-c4ccc(Cl)cc4)cc23)c1F | JAK2 | enzyme activity | inhibitor |  | 1 µM | inhibition | < 10% |
| CS(=O)(=O)Nc1cccc(-c2csc(NC(=O)CSc3nc4nccnc4c(=O)n3CCc3ccccc3)n2)c1 | JAK2 | enzyme activity | inhibitor |  | 10 µM | inhibition | -7% |
| c1cc(CN2CCOCC2)cc(Nc2ncc(C3CC3)c(NCCc3c[nH]cn3)n2)c1 | JAK2 | enzyme activity | inhibitor | radiometric | 1 µM | remaining activity | 82% |
| CCN(CC)CCNC(=O)c1c(C)[nH]c(/C=C2\C(=O)Nc3ccc(F)cc32)c1C | JAK2 | cell-free assay |  |  | 0.5 µM | remaining signal | 88.8% |
| O=C(NCCCNc1nc(Nc2cccc(NC(=O)N3CCCC3)c2)ncc1I)c1cccs1 | JAK2 | enzyme activity | inhibitor | radiometric | 1 µM | remaining activity | 6% |
| COCCOc1nc(-c2ccc(Cl)nc2)nc2c1CN(C(=O)c1ncn3ccccc13)CC2 | JAK2 JH1 | cell-free assay |  | competition with immobilised ligand | 0.1 µM | remaining binding | 100% |
| COc1cc2ncnc(Nc3ccc(Oc4ccccc4)cc3C)c2cc1OC | JAK2 | enzyme activity | inhibitor |  | 1 µM | inhibition | -6% |
| N#CCCc1ccc2c(c1)-c1[nH]c3ccc([N+](=O)[O-])cc3c1CC(=O)N2 | JAK2 | cell-free assay |  |  | 0.5 µM | remaining signal | 93% |
| COc1cccc(CNC(=O)c2nc3scc(COCc4ccc(C(=O)O)cc4)c3c(=O)[nH]2)c1 | JAK2 JH1 | cell-free assay |  | competition with immobilised ligand | 1 µM | remaining binding | 100% |
| Cc1ccc(C(=O)NCc2ccsc2)cc1C#Cc1cn(C(C)C)c2ncnc(N)c12 | JAK2 | enzyme activity | inhibitor |  | 1 µM | activity vs control | 100% |
| Cc1ccc(Nc2nccc(N(C)c3ccc4c(C)n(C)nc4c3)n2)cc1S(N)(=O)=O | JAK2 | enzyme activity | inhibitor |  | 0.3 µM | inhibition | 12% |
| C[C@H](NC(=O)c1cnc2n1[C@](C)(Cc1ccc(C#N)cc1)C(=O)N2c1cc(Cl)c(F)c(Cl)c1)C(=O)NC1(c2ccccn2)CC1 | JAK2 JH1 | cell-free assay |  | competition with immobilised ligand | 1 µM | remaining binding | 100% |
| Cc1nn(CC(F)(F)F)cc1Nc1nccc(NCc2ccc(S(N)(=O)=O)cc2)n1 | JAK2 | enzyme activity | inhibitor | radiometric | 1 µM | remaining activity | 95% |
| O=C(CSc1nc2nccnc2c(=O)n1CCc1ccccc1)Nc1nccs1 | JAK2 JH1 | enzyme activity | inhibitor |  | 10 µM | inhibition | 2% |
| Cc1c[nH]c2nccc(Oc3c(F)cc(Nc4cc(Cl)nc(N)n4)cc3F)c12 | JAK2 JH1 | cell-free assay |  | competition with immobilised ligand | 0.1 µM | remaining binding | 75% |

| Structure (SMILES) | target | effect on | mode | method | tested at | measurement | value |
| --- | --- | --- | --- | --- | --- | --- | --- |
| CNC(=O)c1cc(Oc2ccc(NC(=O)Nc3ccc(Cl)c(C(F)(F)F)c3)cc2)ccn1 | JAK2 | cell-free assay |  |  | 0.5 µM | remaining signal | 98.2% |
| COc1cc2nccc(Oc3ccc(NC(=O)c4c5n(n(-c6ccc(F)cc6)c4=O)CCCC5)cc3)c2cc1OC | JAK2 | enzyme activity | inhibitor |  | 0.1 µM | inhibition | 10% |
| CC(C)(C)c1nc2c3cc[nH]c(=O)c3c3cc(F)ccc3c2[nH]1 | JAK2 | cell-free assay |  |  | 0.5 µM | remaining signal | 1.37% |
| CCS(=O)(=O)c1cc2cc(C[C@](O)(CC(C)(C)c3ccc(F)cc3C(N)=O)C(F)(F)F)[nH]c2cn1 | JAK2 JH1 | cell-free assay |  | competition with immobilised ligand | 1 µM | remaining binding | 53% |
| Cc1nn(CC(F)(F)F)cc1Nc1nccc(NCCc2cnc[nH]2)n1 | JAK2 | enzyme activity | inhibitor | radiometric | 1 µM | remaining activity | 89% |
| CN1CC(Oc2cnc(C#N)cc2-c2ccn3nc(NC(=O)C4CC4)cc3c2)C1 | JAK2 | enzyme activity | inhibitor |  | 1 µM | inhibition | -20% |
| c1cnn2ncc(-c3ccnc(N4CCC45COC5)n3)c2c1 | JAK2 JH1 | cell-free assay |  |  | 1 µM | remaining signal | 74% |
| Cc1nn(CC(F)(F)F)cc1Nc1ncc(C2CC2)c(NCCCNC(=O)C2CCC2)n1 | JAK2 | enzyme activity | inhibitor | radiometric | 1 µM | remaining activity | 99% |
| COc1cc2ncnc(Nc3ccc(Oc4ccccc4)c(C)c3C)c2cc1OC | Tyrosine-protein kinase JAK2, JH1 (JAK2, Homo sapiens, UniProt O60674, V617F) | enzyme activity | inhibitor |  | 1 µM | inhibition | -4% |
| Cc1ccc(NC(=O)c2ccc(C)c(C(F)(F)F)c2)cc1C#Cc1nn(C2CCC(O)CC2)c2ncnc(N)c12 (stereo not drawn) | JAK2 | cell-free assay |  |  | 10 µM | remaining signal | 64% |
| C[C@@H]1CCN(c2nccc(-c3cnn4ncccc34)n2)C1 | JAK2 JH1 | cell-free assay |  |  | 1 µM | remaining signal | 90% |
| Cc1cc(NC(=O)c2cccc3cc(-c4cccc5[nH]nc(N)c45)ccc23)ccc1F | JAK2 | enzyme activity | inhibitor |  | 0.1 µM | activity vs control | 78% |
| CO[C@@H](C)c1c(Nc2ccc([C@@H](N(C)C(=O)C3CCS(=O)(=O)CC3)C(F)(F)F)cc2)cnc2cc(Cl)nn12 | JAK2 JH1 | cell-free assay |  | competition with immobilised ligand | 1 µM | remaining binding | 98% |
| FC(F)(F)Oc1cccc(-c2cnc3ccc(-c4ccncc4)nn23)c1 | JAK2 | enzyme activity | inhibitor | radiometric | 5 µM | activity vs control | 72% |
| O=C(NCCCNc1ccnc(Nc2cccc(NC(=O)N3CCCC3)c2)n1)C1CCC1 | JAK2 | enzyme activity | inhibitor | radiometric | 1 µM | remaining activity | 88% |
| O=C(NCCCC1CCCCC1)c1ccc(CNC(=O)c2cnn(-c3ccccc3)c2C(F)(F)F)cc1 | JAK2 JH1 | cell-free assay |  | competition with immobilised ligand | 0.1 µM | remaining binding | 100% |
